Lmaj promast: Leishmania major promastigote growth inhibition; Leishmania major promastigotes, resazurin fluorescence viability; inhibition, % at 10 µM; hit rate 9% among 200,000; AID 1063;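 further: promastigotes grown with compound for 44 hours at 28 °C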
PfG6PD inh: PfG6PD (Plasmodium falciparum) enzyme inhibition | PfGluPho enzyme, NADPH resazurin-diaphorase fluorescence | inhibition, % at 20 µM | hit rate 0.78% among 350,000 | AID 504690;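 active means inhibition reaching at least a set limit at 20 µM in the primary screen, cut at about 59% in these data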
Diaphorase act: counter-screen for diaphorase-based assays: diaphorase activators and chemical reducers; Diaphorase/resazurin coupled assay, resorufin fluorescence, 16 min; hits give high values; 1 = vehicle wells, 0 = NADH-free wells; activation factor at 20 µM; hit rate 0.005% among 190,000; AID 1229;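 active means diaphorase activity raised at least twofold by the compound at 20 µM; inactive means activation factor below 2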
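test system = bacterial diaphorase enzyme (C. kluyveri) | quantity = enzyme 0.07 U/mL final | reagent = NADH substrate 0.114 mM plus resazurin dye 0.1 mM, final | incubation = 16 min enzyme reaction, ambient temperature | buffer or medium = HEPES pH 7.4 buffer with MgCl2 and Tween 20 | signal = fluorescence of resorufin, 544 nm excitation, 590 nm emission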
Diaph inh CS: counter-screen for diaphorase-based assays: diaphorase inhibitors and chemical oxidizers; hit rate 0.69% among 190,000; inhibition, % at 20 µM; diaphorase resazurin-to-resorufin fluorescence, NADH, 16 min; bacterial (C. kluyveri) enzyme, not human;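 active means primary screen inhibition at 20 µM above a set limit, cut at about 50% in these data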
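Test system: bacterial diaphorase enzyme (C. kluyveri); Quantity: 0.14 U/mL diaphorase, enzyme working solution; Times: reaction incubation of 16 min at room temperature; Measured by: fluorescence of resorufin formed from resazurin, Ex 544/Em 590 nm; Benchmarks: positive control minus NADH, DMSO neutral control.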
G6PDH CS: counter-screen for G6PDH assay hits: L. mesenteroides G6PDH inhibition | hit rate 0.12% among 200,000 | Purified L. mesenteroides G6PDH, diaphorase/resazurin coupled fluorescence, 45 min | inhibition, % at 5 µM
Redox H2O2 prof: compounds producing H2O2 with reducing agent – biochemical, NIH compound library profiling, artefact control for MLSCN library redox annotation, primary screen; DTT-dependent redox cycling H2O2, phenol red/HRP absorbance; 100% = 100 µM peroxide control, 0% = buffer; activation, % at 10 µM; hit rate 0.03% among 200,000;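 active means activation of at least 50% relative to the plate's high and low controls in the primary single-dose screen; inactive means activation below 50%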;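 further: compound incubated with DTT at 0.8 mM final as the reducing agent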
PfG6PD confirm: PfG6PD inhibition, single-dose confirmed. inhibition, % at 20 µM. AID 504753. recombinant PfGluPho, NADPH-diaphorase-resazurin fluorescence. shares compounds with PfG6PD inh. hit rate 34% among 2,400;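 active means inhibition of at least 50% at 20 µM in any single replicate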
Diaphorase 10uM: inhibits diaphorase or oxidizes, flagging false PfG6PD hits. shares compounds with PfG6PD inh. diaphorase-coupled resazurin reduction, fluorescence, NADPH 10 uM. inhibition, % at 20 µM. hit rate 39% among 820;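 active means average inhibition reaching 50% or more with the compound at 20 µM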;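 further: resorufin red fluorescence formed as diaphorase reduces resazurin using NADPH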
Diaph ctr 30uM: inhibits diaphorase or oxidizes, flagging false PfG6PD hits | shares compounds with PfG6PD inh | Diaphorase/resazurin coupled assay, resorufin fluorescence, 30 uM NADPH | inhibition, % at 20 µM | hit rate 29% among 820 | AID 504863;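 active means inhibition averaging 50% or more, tested at 20 µM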
Of the large screens only hits and unclear results are named; the others gave an inactive call (follow-up assays come after a bar, where shown). Only a selection was taken, and hits are over-represented in it overall. Unless noted, no stated cut-off is given here; in the data, active means inhibition above about 50%; inactive means the rest.

CC[n+]1c(C)sc2c3ccsc3ccc21	PfG6PD inh 69.8 | PfG6PD confirm inactive
CCOC(=O)c1cnc2ccc(C(=O)OC)cc2c1NCCN1CCOCC1	PfG6PD inh 71.2 | PfG6PD confirm inactive
Cc1cccc(N2CCN(C(=O)Cn3nc(C)n4cccc4c3=O)CC2C)c1 (stereo not given)	none (no result: Lmaj promast, Diaphorase act, Diaph inh CS, G6PDH CS, Redox H2O2 prof)
CC[n+]1c(/C=C2\C=C(C)CC(C)(C)C2)sc2ccccc21	Lmaj promast 100.2, PfG6PD inh 61.4 | PfG6PD confirm inactive
O=S(=O)(c1ccc(Cl)cc1)N1CCCC(c2nc(-c3ccc(F)cc3)no2)C1 (stereo not given)	none (no result: Lmaj promast, Diaphorase act, Diaph inh CS, G6PDH CS, Redox H2O2 prof)
COC(=O)c1ccccc1NC1=C/C(=N\S(=O)(=O)c2ccc(C(=O)O)cc2)c2ccccc2C1=O	PfG6PD inh 96 (no result: Lmaj promast, Diaphorase act, Diaph inh CS, G6PDH CS, Redox H2O2 prof) | PfG6PD confirm 86 | Diaphorase 10uM 64 | Diaph ctr 30uM 64
COc1ccc2ccccc2c1/C=N/NC(=O)c1cccc(Br)c1	none
Cc1ccc(/C=C/C(=O)NCCc2ccccc2)o1	PfG6PD inh 75.1 (no result: Lmaj promast, Diaphorase act, Diaph inh CS, G6PDH CS, Redox H2O2 prof) | PfG6PD confirm inactive
COc1ccccc1S(=O)(=O)n1cc(Cc2ccccc2)c(N)n1	PfG6PD inh 76 | PfG6PD confirm inactive
COc1cccc(Nc2n[nH]c(=S)s2)c1	PfG6PD inh 62.0 | PfG6PD confirm inactive
Cc1nc(NC(=O)COC(=O)C2CC2C)c(Cl)cc1Cl (stereo not given)	none (no result: Lmaj promast, Diaphorase act, Diaph inh CS, G6PDH CS, Redox H2O2 prof)
O=[N+]([O-])c1ccccc1S(=O)(=O)N1CCN(CC2CC=CCC2)CC1 (stereo not given)	none
COc1ccc(CNC(=O)CC2C[C@H](C(=O)N3CCOCC3)[C@@]3(C)c4[nH]c5ccccc5c4CCN3C2=O)cc1OC (stereo not given in full)	none (no result: Lmaj promast, Diaphorase act, Diaph inh CS, G6PDH CS, Redox H2O2 prof)
C=CCC1(N(C(C)=O)c2ccccc2)CCCCC1	none
CC(C)Nc1ccc(Nc2ccnc3cc4ccccc4cc23)cc1	PfG6PD inh 65 (no result: Lmaj promast, Diaphorase act, Diaph inh CS, G6PDH CS, Redox H2O2 prof) | PfG6PD confirm inactive
c1ccc(CCc2nn3c(-c4ccncc4)nnc3s2)cc1	none
Cc1ccc(-c2nn(-c3ccccc3)cc2/C=C(\C#N)C(=O)NCc2ccccc2)cc1	none (no result: Redox H2O2 prof)
COc1cc2nc(SCc3ccc(C(F)(F)F)cc3)n(Cc3cccs3)c(=N)c2cc1OC	none
COc1ccc(NC(=O)c2ccc(C)o2)c([N+](=O)[O-])c1	none
Cc1cccc(OCC(=O)N/N=C/c2cc([N+](=O)[O-])ccc2N2CCOCC2)c1	Lmaj promast 87, PfG6PD inh 118 | PfG6PD confirm 68 | Diaphorase 10uM 57 | Diaph ctr 30uM 59
Cc1cc(C)c(Nc2n[nH]c(=S)s2)cc1C	PfG6PD inh 66.7 (no result: Lmaj promast, Diaphorase act, Diaph inh CS, G6PDH CS, Redox H2O2 prof) | PfG6PD confirm inactive
CCCCCCCCSC1=CC(=O)C(OC)=C(OC)C1=O	PfG6PD inh 125.0 (no result: Lmaj promast, Diaphorase act, Diaph inh CS, G6PDH CS, Redox H2O2 prof) | PfG6PD confirm 86.2 | Diaphorase 10uM 67.1 | Diaph ctr 30uM inactive
COc1ccc(-c2cc(C(=O)NC(Cc3cc4ccccc4[nH]3)C(=O)O)c(C)o2)cc1OC (stereo not given)	none
COc1ccc(CC(=O)Oc2ccc(C)cc2Br)cc1OC	none (no result: Lmaj promast, Diaphorase act, Diaph inh CS, G6PDH CS, Redox H2O2 prof)
COc1cccc(-c2[nH]nc3c2C(c2ccsc2)C(C#N)=C(N)O3)c1 (stereo not given)	PfG6PD inh 60.6 | PfG6PD confirm inactive
S=c1[nH]nc(CCc2ccccc2)n1-c1ccccc1	none
Cc1nc2c(o1)C(=O)c1ccccc1C2=Nc1ccccc1	PfG6PD inh 104 (no result: Lmaj promast, Diaphorase act, Diaph inh CS, G6PDH CS, Redox H2O2 prof) | PfG6PD confirm 50 | Diaphorase 10uM 53 | Diaph ctr 30uM inactive
O=c1c2c(n3nnnc3n1-c1ccccc1)-c1ccccc1CC21CCCC1	none
O=C(Cn1sc2ccccc2c1=O)Nc1ccc(Br)cc1	PfG6PD inh 123.0 (no result: Lmaj promast, Diaphorase act, Diaph inh CS, G6PDH CS, Redox H2O2 prof) | PfG6PD confirm 90.8 | Diaphorase 10uM inactive | Diaph ctr 30uM inactive
Nc1cc(-c2ccncc2)c[nH]c1=O	PfG6PD inh 63.7, Diaph inh CS 65.6 | PfG6PD confirm inactive
COc1cc(NCCCCCCN)c2ncccc2c1OC	PfG6PD inh 90 (no result: Lmaj promast, Diaphorase act, Diaph inh CS, G6PDH CS, Redox H2O2 prof) | PfG6PD confirm inactive
O=C(N1CCOCC1)N1CCN(S(=O)(=O)c2ccc(F)cc2)CC1	none (no result: Lmaj promast, Diaphorase act, Diaph inh CS, G6PDH CS, Redox H2O2 prof)
COc1ccc(N2CCN(c3nc(Cl)nc(Nc4ccc(F)cc4)n3)CC2)cc1	none
CCCCN(C)Cc1c(C)[nH]c2c(ccc3ccccc32)c1=O	none (no result: Lmaj promast, Diaphorase act, Diaph inh CS, G6PDH CS, Redox H2O2 prof)

Bioassay records deposited in PubChem BioAssay by several laboratories.
